# In ChEMBL document CHEMBL1154970, “Replacement of pyrazol-3-yl amine hinge binder with thiazol-2-yl amine: Discovery of potent and selective JAK2 inhibitors” (Bioorg Med Chem Lett, 2010):
# Experiments:
# [1] = Growth inhibition of mouse BA/F3 cells transfected with recombinant TEL-JAK2 kinase after 48 hrs by alamar blue assay; assay type: functional, cell-based; conditions: BaF3, 48 h
# Procedure, shortened: (§1)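 Proliferation of Ba/F3 cells transfected with TEL-JAK2 or TEL-JAK3 fusions; GI50 determined.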
# [2] = Growth inhibition of mouse BA/F3 cells transfected with recombinant TEL-JAK3 kinase after 48 hrs by alamar blue assay; assay type: functional, cell-based, BaF3; procedure, shortened: as §1
# [3] = Intrinsic clearance in rat liver microsomes at 2 uM by LC-MS/MS; assay type: ADME, Microsome
# Procedure, shortened: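 Rat liver microsomes incubated with compound at 2 μM initial concentration; time-dependent disappearance of parent measured by LC–MS/MS to give intrinsic clearance (μL/min/mg).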
# [4] = molecular target: T1, Tyrosine-protein kinase JAK2 (Homo sapiens, UniProt O60674); assay: Inhibition of recombinant JAK2 kinase in presence of 5 mM ATP
# T1 sequence (O60674 whole entry): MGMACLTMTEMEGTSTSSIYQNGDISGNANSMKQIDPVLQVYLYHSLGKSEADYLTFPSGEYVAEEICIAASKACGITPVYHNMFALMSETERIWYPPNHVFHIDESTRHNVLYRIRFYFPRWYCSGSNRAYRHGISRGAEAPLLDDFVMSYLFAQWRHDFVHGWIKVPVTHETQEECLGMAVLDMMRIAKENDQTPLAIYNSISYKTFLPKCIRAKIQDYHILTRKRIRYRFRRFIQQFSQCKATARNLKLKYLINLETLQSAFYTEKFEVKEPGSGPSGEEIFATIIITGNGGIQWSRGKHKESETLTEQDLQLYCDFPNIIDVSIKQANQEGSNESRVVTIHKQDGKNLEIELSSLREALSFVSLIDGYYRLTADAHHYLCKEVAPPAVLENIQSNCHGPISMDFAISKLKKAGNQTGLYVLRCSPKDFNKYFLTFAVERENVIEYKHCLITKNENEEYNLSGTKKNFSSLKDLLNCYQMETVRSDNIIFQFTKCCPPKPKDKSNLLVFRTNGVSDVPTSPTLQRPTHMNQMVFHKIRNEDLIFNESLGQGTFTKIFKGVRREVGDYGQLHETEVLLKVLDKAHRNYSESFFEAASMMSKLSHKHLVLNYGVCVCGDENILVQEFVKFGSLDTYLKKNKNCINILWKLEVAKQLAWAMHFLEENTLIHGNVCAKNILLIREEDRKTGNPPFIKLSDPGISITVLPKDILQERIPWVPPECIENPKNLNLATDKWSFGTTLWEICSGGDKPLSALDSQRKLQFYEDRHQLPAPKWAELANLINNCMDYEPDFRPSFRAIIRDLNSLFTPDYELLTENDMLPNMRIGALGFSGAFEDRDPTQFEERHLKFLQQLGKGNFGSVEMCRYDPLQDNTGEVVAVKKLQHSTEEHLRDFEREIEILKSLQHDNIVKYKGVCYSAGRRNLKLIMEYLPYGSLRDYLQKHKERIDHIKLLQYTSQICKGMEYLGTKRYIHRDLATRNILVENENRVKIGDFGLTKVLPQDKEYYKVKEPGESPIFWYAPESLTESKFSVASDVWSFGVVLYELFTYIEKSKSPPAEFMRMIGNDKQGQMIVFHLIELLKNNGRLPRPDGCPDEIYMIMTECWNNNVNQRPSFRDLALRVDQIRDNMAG
# [5] = system: BaF3; assay: Selectivity ratio of GI50 for mouse BA/F3 cells transfected with recombinant TEL-JAK3 kinase to GI50 for mouse BA/F3 cells transfected with recombinant TEL-JAK2 kinase; assay type: functional, cell-based
# Procedure, shortened: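 Fold selectivity calculated as the TEL-JAK3 Ba/F3 GI50 divided by the TEL-JAK2 Ba/F3 GI50.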
# [6] = molecular target: T1, Tyrosine-protein kinase JAK2; assay: Inhibition of recombinant JAK2 kinase in presence of 5 mM ATP
# [7] = Solubility of the compound; assay type: physicochemical
# [8] = molecular target: T1, Tyrosine-protein kinase JAK2; assay: Inhibition of recombinant JAK2 kinase in presence of ATP
# [9] = Half life in Han Wistar rat at 3 mg/kg, iv; assay type: ADME, organism-based; design: dose 3 mg/kg, route intravenous; conditions: in vivo
# [10] = Volume of distribution at steady state in Han Wistar rat at 3 mg/kg, iv; assay type: ADME, organism-based; design: dose 3 mg/kg, route intravenous; conditions: in vivo, read-out: Vdss
# [11] = Clearance in Han Wistar rat at 3 mg/kg, iv; assay type: ADME, organism-based; design: dose 3 mg/kg, route intravenous; conditions: in vivo
# [12] = molecular target: Voltage-gated inwardly rectifying potassium channel KCNH2 (Homo sapiens, UniProt Q12809)
# Sequence of Voltage-gated inwardly rectifying potassium channel KCNH2 (Q12809 whole entry): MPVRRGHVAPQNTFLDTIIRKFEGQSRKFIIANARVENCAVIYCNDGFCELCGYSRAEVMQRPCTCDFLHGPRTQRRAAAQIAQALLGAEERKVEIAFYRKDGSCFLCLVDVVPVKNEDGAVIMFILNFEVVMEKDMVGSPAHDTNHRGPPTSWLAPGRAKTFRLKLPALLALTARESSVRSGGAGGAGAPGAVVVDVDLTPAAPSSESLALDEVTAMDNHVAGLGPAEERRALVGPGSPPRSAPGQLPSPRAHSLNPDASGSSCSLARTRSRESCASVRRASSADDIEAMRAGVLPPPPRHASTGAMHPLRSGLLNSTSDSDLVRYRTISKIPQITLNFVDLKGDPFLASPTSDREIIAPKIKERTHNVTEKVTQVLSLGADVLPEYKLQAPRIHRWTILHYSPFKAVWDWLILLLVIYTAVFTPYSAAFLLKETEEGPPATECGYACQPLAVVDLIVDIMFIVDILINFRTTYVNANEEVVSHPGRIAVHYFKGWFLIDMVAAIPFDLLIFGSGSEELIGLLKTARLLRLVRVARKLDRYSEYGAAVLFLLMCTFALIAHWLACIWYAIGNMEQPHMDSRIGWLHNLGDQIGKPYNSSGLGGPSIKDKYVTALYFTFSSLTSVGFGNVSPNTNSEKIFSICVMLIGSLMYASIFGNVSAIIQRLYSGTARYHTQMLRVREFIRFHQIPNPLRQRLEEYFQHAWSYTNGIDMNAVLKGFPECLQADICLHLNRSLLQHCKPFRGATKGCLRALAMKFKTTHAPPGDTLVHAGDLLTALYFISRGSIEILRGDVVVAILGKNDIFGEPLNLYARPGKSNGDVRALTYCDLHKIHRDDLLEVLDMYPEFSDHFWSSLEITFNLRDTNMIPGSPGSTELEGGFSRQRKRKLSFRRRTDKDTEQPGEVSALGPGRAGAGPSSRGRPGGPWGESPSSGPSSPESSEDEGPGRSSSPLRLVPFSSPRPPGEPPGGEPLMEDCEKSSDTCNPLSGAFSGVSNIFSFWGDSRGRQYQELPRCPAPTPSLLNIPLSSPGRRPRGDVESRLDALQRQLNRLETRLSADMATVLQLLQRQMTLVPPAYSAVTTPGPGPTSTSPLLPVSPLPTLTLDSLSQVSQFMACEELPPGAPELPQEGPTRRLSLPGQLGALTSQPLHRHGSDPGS
# [13] = Plasma concentration in nude mouse transplanted with recombinant TEL-JAK2 expressing BA/F3 cells at 10 mg/kg, po dosed on day 10 of transplantation measured after 2 hrs; assay type: ADME, organism-based, BaF3; design: dose 10 mg/kg, route oral
# Procedure, shortened: (§2)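 Female nude mice implanted intravenously with Ba/F3 TEL-JAK2 cells on day 0, then dosed orally once at 10 mg/kg on day 10. Total plasma drug concentration measured at 2 or 6 h post-dose by LC-MS on a C18 column, water/MeCN with 0.1% formic acid; n = 3 per time point.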
# [14] = Plasma concentration in nude mouse transplanted with recombinant TEL-JAK2 expressing BA/F3 cells at 10 mg/kg, po dosed on day 10 of transplantation measured after 6 hrs; assay type: ADME, organism-based, BaF3; design: dose 10 mg/kg, route oral; procedure, shortened: as §2
# [15] = molecular target: T1, Tyrosine-protein kinase JAK2; conditions: BaF3; 10 mg/kg
# [16] = Mus musculus, BaF3, 48 h, read-out: GI50
microsomal CLint at 2 µM [3],IC50 [4],half-life [9],Vd [10],clearance [11],concentration at 2 h [13],concentration at 6 h [14],SMILES,GI50 [1],"GI50 ([2]; Mus musculus, BaF3, 48 h)",RatioGI50 [5],IC50 [12],other results
31 µL/min/mg,< 3 nM,,,,,,C[C@H](Nc1nc(Nc2ncc(C#N)s2)cc(N2CCOCC2)n1)c1ccc(F)cn1,36 nM,170 nM,,,
41 µL/min/mg,,,,,,,C[C@H](Nc1nc(Nc2ncc(C#N)s2)cc(N2CCOCC2)n1)c1ncc(F)cn1,53 nM,520 nM,10,,RatioGI50 [6]: 0.079
52 µL/min/mg,49 nM,,,,,,Cc1cnc(Nc2cncc(N[C@@H](C)c3ncc(F)cn3)n2)s1,,,,,solubility [7]: > 1000 µM; IC50 [8]: 4 nM
< 4 µL/min/mg,,1.4 h,1.1 L/kg,14 mL/min/kg,,,Cc1cc(Nc2cncc(N[C@@H](C)c3ncc(F)cn3)n2)n[nH]1,,,,,solubility [7]: > 1000 µM; IC50 [8]: < 3 nM
> 100 µL/min/mg,< 3 nM,,,,,,COc1cc(Nc2ncc(C)s2)nc(N[C@@H](C)c2ncc(F)cn2)n1,,,35,> 32000 nM,"GI50 ([1]; read-out: GI50): 42 nM; GI50 [2, 16]: 1500 nM"
,,,,,219 ng/mL,95 ng/mL,Cc1cnc(Nc2nc(N[C@@H](C)c3ncc(F)cn3)nc(N3CCOCC3)c2F)s1,,,,,
> 120 µL/min/mg,,1.2 h,2.8 L/kg,38 mL/min/kg,126 ng/mL,55 ng/mL,Cc1cnc(Nc2cc(N3CCOCC3)nc(N[C@@H](C)c3ccc(F)cn3)n2)s1,,1200 nM,,12000 nM,
220 µL/min/mg,< 3 nM,1.3 h,8.5 L/kg,80 mL/min/kg,,,Cc1cnc(Nc2cc(N3CCN(C)CC3)nc(N[C@@H](C)c3ccc(F)cn3)n2)s1,5 nM,,,13000 nM,"GI50 [2]: 0.62; RatioGI50 ([5]; Mus musculus, BaF3): 129"
84 µL/min/mg,3 nM,1.3 h,2.3 L/kg,32 mL/min/kg,715 ng/mL,146 ng/mL,Cc1cnc(Nc2cc(N3CCOCC3)nc(N[C@@H](C)c3ncc(F)cn3)n2)s1,,,237,> 32000 nM,"GI50 ([1]; read-out: GI50): 5 nM; GI50 [2, 16]: 1100 nM; inhibition [15]: > 80%"
